Laboratory results taken from ChEMBL document CHEMBL5136964, “Truncated S-MGBs: towards a parasite-specific and low aggregation chemotype” (RSC Med Chem, 2021).
≈ marks a conversion by molar mass, not a printed value.

How the values were obtained:
Enterococcus faecalis = assay: Antibacterial activity against Enterococcus faecalis ATCC 51299 measured after 18 hrs by two-fold serial dilution method; format: functional
Staphylococcus aureus = assay: Antibacterial activity against Staphylococcus aureus ATCC 43300 measured after 18 hrs by two-fold serial dilution method; format: functional
DNA = assay: Binding affinity to DNA (unknown origin) assessed as change in melting temperature at 2:1 compound to DNA ratio by UV-visible spectrophotometry; format: nucleic-acid assay
Method in brief: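 Duplex oligomer at 6 × 10⁻⁶ M in 10 mM PBS (pH 7.4) with 50 mM NaCl was annealed (90 °C, then unaided cooling) and mixed at 2 S-MGB:1 helix; the reference had no ligand. Samples were heated 10–90 °C and cooled 80–10 °C at 0.5 °C min⁻¹, with A260 recorded. Tm came from a Boltzmann sigmoid fit; three repeats.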

[1] = tested on: Trypanosoma brucei brucei; assay: Antiparasitic activity against bloodstream form of Trypanosoma brucei brucei Lister 427 measured after 48 hrs by alamar blue assay; format: functional
[2] = Diffusion coefficient of compound in 50% v/v pH 5 sodium acetate buffer in DMSO-d6 at 1.5 mM by DOSY analysis; format: physicochemical; details: pH 5, 1500 µM
[3] = Aggregation property of compound in 0.1 M pH 5 sodium acetate buffer at 1.5 mM by 1H-NMR spectra analysis; format: physicochemical; details: pH 5, 1500 µM
[4] = Aggregation property of compound in 45% DMSO-d6:55% 0.1 M pH 5 sodium acetate buffer at 1.5 mM by 1H-NMR spectra analysis; format: physicochemical; details: pH 5, 1500 µM
Method in brief: (§1)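 Proton NMR series at a fixed 1.5 mM S-MGB. DMSO-d6 was stepped down by 5% from 80% to 25% by adding 0.1 M pH 5 sodium acetate buffer, giving twelve solvent compositions per compound.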

[5] = Aggregation property of compound at 1.5 mM by 1H-NMR spectra analysis; details: 1500 µM
[6] = Resistance factor, ratio of EC50 for bloodstream form of diminazene-resistant Trypanosoma congolense EMS MUT DimR to EC50 for wild-type bloodstream form of Trypanosoma congolense; format: functional
Method in brief: (§2)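 The ratio was taken from Alamar Blue EC50s for resistant and wild-type IL3000 bloodstream-form T. congolense. Cells at 2.5×10^5 per mL were grown at 34 °C in 5% CO2 in supplemented MEM with compound for 48 h, then with resazurin for 24 h.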

[7] = Aggregation property of compound in 70% v/v 0.1 M pH 5 sodium acetate buffer in DMSO-d6 at 1.5 mM by 1H-NMR spectra analysis; format: physicochemical; details: pH 5, 1500 µM; method in brief: as §1
Trypanosoma congolense [8] = assay: Antitrypanosomal activity against bloodstream form of diminazene-resistant Trypanosoma congolense EMS MUT DimR measured after 48 hrs by alamar blue assay; format: functional, organism-based
Method in brief: (§3)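 Bloodstream-form T. congolense IL3000 and derived diminazene-resistant lines were grown at 34 °C in humidified 5% CO2 in supplemented MEM with 20% goat serum. Cells at 2.5×10^5 per mL were seeded into serial compound dilutions and incubated 48 h. 0.49 mM resazurin solution was then added for a further 24 h.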

Trypanosoma congolense [9] = assay: Antitrypanosomal activity against bloodstream form of diminazene-resistant Trypanosoma congolense DimR measured after 48 hrs by alamar blue assay; format: functional, organism-based; method in brief: as §3
Trypanosoma vivax = assay: Antitrypanosomal activity against Trypanosoma vivax STIB 719 by [3H]-hypoxanthine incorporation assay; format: functional, organism-based
Leishmania donovani = assay: Antileishmanial activity against Leishmania donovani MHOM/ET/67:LV82 amastigotes infected in BMDM cell measured after 48 hrs by luciferase assay; format: functional, organism-based; details: MHOM/ET/67:LV82, BMDM
Method in brief: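 Bone marrow-derived macrophages (0.5×10^5/well) were infected at a 20:1 […] ratio with luciferase-expressing L. donovani LV82. Free parasites were removed at 24 h post-infection, then doubling dilutions were added, starting at 25 or 20 μg mL⁻¹ from a 1 mg mL⁻¹ DMSO stock. At 72 h, luciferin (150 μg mL⁻¹) was added and bioluminescence suppression read against controls.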

[10] = Resistance factor, ratio of EC50 for bloodstream form of Trypanosoma brucei brucei B48 to EC50 for wild-type bloodstream form of Trypanosoma brucei brucei; format: functional
[11] = tested on: Trypanosoma brucei brucei; assay: Antiparasitic activity against wild-type Trypanosoma brucei brucei measured after 48 hrs by alamar blue assay; format: functional, organism-based
Trypanosoma congolense [12] = assay: Antitrypanosomal activity against bloodstream form of Trypanosoma congolense IL3000 measured after 48 hrs by alamar blue assay; format: functional, organism-based; details: IL3000, 48 h; method in brief: as §3
[13] = Cytotoxicity against rat L6 cells assessed as reduction in cell viability measured after 69 hrs by alamar blue assay; format: toxicity, cell-based
[14] = tested on: Trypanosoma brucei brucei; assay: Antiparasitic activity against bloodstream form of tbat1-/- deficient Trypanosoma brucei brucei measured after 48 hrs by alamar blue assay; format: functional, organism-based
Trypanosoma congolense [15] = assay: Antitrypanosomal activity against bloodstream form of Trypanosoma congolense measured after 48 hrs by alamar blue assay; format: functional, organism-based; method in brief: as §3
[16] = tested on: Trypanosoma brucei brucei; assay: Antiparasitic activity against bloodstream form of Trypanosoma brucei brucei B48 measured after 48 hrs by alamar blue assay; format: functional, organism-based; details: B48, 48 h
[17] = Resistance factor, ratio of EC50 for bloodstream form of diminazene-resistant Trypanosoma congolense DimR to EC50 for bloodstream form of wild-type Trypanosoma congolense; format: functional; method in brief: as §2
[18] = Resistance factor, ratio of EC50 for bloodstream form of tbat1-/- deficient Trypanosoma brucei brucei to EC50 for wild-type bloodstream form of Trypanosoma brucei brucei; format: functional

Compound | MIC80 (Enterococcus faecalis) [µM] | MIC80 (Staphylococcus aureus) [µM] | ΔTm (DNA) [°C] | EC50 [1] [nM] | further results
CN[C@H](CC(C)C)C(=O)N[C@H]1C(=O)N[C@@H](CC(N)=O)C(=O)N[C@H]2C(=O)N[C@H]3C(=O)N[C@H](C(=O)N[C@H](C(=O)O)c4cc(O)cc(O)c4-c4cc3ccc4O)[C@H](O)c3ccc(c(Cl)c3)Oc3cc2cc(c3O[C@@H]2O[C@H](CO)[C@@H](O)[C@H](O)[C@H]2O[C@H]2C[C@](C)(N)[C@H](O)[C@H](C)O2)Oc2ccc(cc2Cl)[C@H]1O [VANCOMYCIN] | 6.25 (≈ 9.06 µg/mL) | 0.39 (≈ 0.565 µg/mL) | – | – | –
Cn1cc(NC(=O)c2cc(NC(=O)c3ccc(/C=C/c4cnc5ccccc5c4)cc3)cn2C)cc1C(=O)NCCN1CCOCC1 [MGB-BP-3] | 0.78 (≈ 0.493 µg/mL) | 0.2 (≈ 0.126 µg/mL) | 20 | < 190 | D [2]: 1.07 10^-10 m²/s; Activity [3]: Active; Activity [4]: Active; Activity [5]: Active
Cn1cc(NC(=O)c2ccc(/C=C/c3cnc4ccccc4c3)cc2)cc1C(=O)NCCN1CCOCC1 | > 50 | > 50 | 10 | 3120 | Ratio EC50 [6]: 0.9; D [2]: 1.75 10^-10 m²/s; Activity [7]: Active; EC50 (Trypanosoma congolense [8]): 3200 nM; EC50 (Trypanosoma congolense [9]): 3100 nM; EC50 (Trypanosoma vivax): 760 nM; EC50 (Leishmania donovani): 1600 nM; Ratio EC50 [10]: 0.5; EC50 [11]: 1200 nM; EC50 (Trypanosoma congolense [12]): 870 nM; EC50 at 69 h [13]: 6700 nM; EC50 [14]: 550 nM; Activity [3]: Active; EC50 (Trypanosoma congolense [15]): 3400 nM; Activity [4]: Active; Activity [5]: Active; EC50 [16]: 600 nM; Ratio EC50 [17]: 0.9; Ratio EC50 [18]: 0.5
COc1cccc(/C=C/c2ccc(C(=O)Nc3cc(C(=O)NCCN4CCOCC4)n(C)c3)cc2)c1 | > 50 | > 50 | 0 | > 50000 | –
N=C(N)c1ccc(/N=N/Nc2ccc(C(=N)N)cc2)cc1 [DIMINAZENE] | – | – | – | 500 | Ratio EC50 [6]: 10.9; EC50 (Trypanosoma congolense [8]): 2300 nM; EC50 (Trypanosoma congolense [9]): 2100 nM; EC50 (Trypanosoma vivax): 170 nM; Ratio EC50 [10]: 2.6; EC50 [11]: 30 nM; EC50 (Trypanosoma congolense [12]): 130 nM; EC50 [14]: 180 nM; EC50 (Trypanosoma congolense [15]): 200 nM; EC50 [16]: 80 nM; Ratio EC50 [17]: 9.5; Ratio EC50 [18]: 5.9
COc1cccc(/C=C/c2ccc(C(=O)Nc3cc(C(=O)NN(C)C)n(C)c3)cc2)c1 | – | – | 0 | – | –
COc1cccc(/C=C/c2ccc(C(=O)Nc3cc(C(=O)Nc4cc(C(=O)NCCN5CCOCC5)n(C)c4)n(C)c3)cc2)c1 | 25 (≈ 15.3 µg/mL) | 6.25 (≈ 3.82 µg/mL) | 10 | 780 | –

More lines, main results first:

MIC80 (Enterococcus faecalis) [µM] | MIC80 (Staphylococcus aureus) [µM] | ΔTm (DNA) [°C] | EC50 [1] [nM] | Compound | further results
> 50 | > 50 | 0 | > 50000 | COc1ccc(/C=C/c2ccc(C(=O)Nc3cc(C(=O)N4CCN(C)CC4)n(C)c3)cn2)cc1 | –
> 50 | > 50 | 0 | > 50000 | COc1ccc(/C=C/c2ccc(C(=O)Nc3cc(C(=O)NN(C)C)n(C)c3)cn2)cc1 | –
> 50 | > 50 | 0 | > 50000 | COc1cccc(/C=C/c2ccc(C(=O)Nc3cc(C(=O)N4CCN(C)CC4)n(C)c3)cc2)c1 | –
– | – | 2 | – | CN1CCN(C(=O)c2cc(NC(=O)c3ccc(/C=C/c4cnc5ccccc5c4)cc3)cn2C)CC1 | –
3.12 (≈ 1.91 µg/mL) | 1.56 (≈ 0.954 µg/mL) | 12 | 1560 | COc1ccc(/C=C/c2ccc(C(=O)Nc3cc(C(=O)Nc4cc(C(=O)NCCN5CCOCC5)n(C)c4)n(C)c3)cn2)cc1 | –
